In ChEMBL document CHEMBL1140034, “Conformationally constrained analogues of diacylglycerol. 30. An investigation of diacylglycerol-lactones containing heteroaryl groups reveals compounds with high selectivity for Ras guanyl nucleotide-releasing proteins” (J Med Chem, 2008):

Key:
[1] = target: T1, Ras guanyl-releasing protein 3 (Homo sapiens, UniProt Q8IV61); test: Displacement of [3H]PDBu from RasGRP3 expressed in cells; format: cell-based
T1 sequence (Q8IV61 whole entry): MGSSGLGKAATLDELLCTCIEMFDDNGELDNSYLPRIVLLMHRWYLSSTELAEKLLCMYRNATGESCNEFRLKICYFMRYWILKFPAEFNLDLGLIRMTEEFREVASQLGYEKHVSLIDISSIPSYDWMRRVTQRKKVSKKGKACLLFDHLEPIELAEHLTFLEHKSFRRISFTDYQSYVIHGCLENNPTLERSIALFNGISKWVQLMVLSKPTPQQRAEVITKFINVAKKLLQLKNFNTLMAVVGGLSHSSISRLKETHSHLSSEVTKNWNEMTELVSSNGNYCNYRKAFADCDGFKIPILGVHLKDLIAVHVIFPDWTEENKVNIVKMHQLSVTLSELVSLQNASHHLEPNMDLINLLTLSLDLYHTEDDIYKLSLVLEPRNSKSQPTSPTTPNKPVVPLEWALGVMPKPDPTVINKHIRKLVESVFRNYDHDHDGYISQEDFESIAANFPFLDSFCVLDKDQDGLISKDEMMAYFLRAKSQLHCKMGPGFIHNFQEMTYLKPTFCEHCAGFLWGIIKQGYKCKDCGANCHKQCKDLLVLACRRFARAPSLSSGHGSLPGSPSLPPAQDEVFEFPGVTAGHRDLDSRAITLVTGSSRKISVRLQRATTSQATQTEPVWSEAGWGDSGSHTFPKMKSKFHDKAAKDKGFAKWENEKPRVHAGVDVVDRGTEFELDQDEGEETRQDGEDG
How it was run: (§1)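 Competition binding: displacement of bound [20-3H]phorbol 12,13-dibutyrate from recombinant PKC alpha or RasGRP3 measured in the presence of phosphatidylserine. IC50 obtained by fitting data points to the theoretical competition curve; Ki calculated from the corresponding IC50.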

[2] = Ratio of Ki for human recombinant PKCalpha to RasGRP3
How it was run: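 Ki values for PKC alpha and RasGRP3 each come from [20-3H]PDBu displacement from the recombinant protein in the presence of phosphatidylserine, with IC50 fitted to the theoretical competition curve and converted to Ki. The ratio is Ki(PKC alpha)/Ki(RasGRP3).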

[3] = target: Protein kinase C alpha type (Homo sapiens, UniProt P17252); test: Displacement of [3H]PDBu from human recombinant PKCalpha expressed in Escherichia coli […] (DE3); how it was run: as §1
[4] = Lipophilicity, SlogP of the compound; format: physicochemical; conditions: octanol/water

Ki [1]	Ratio Ki [2]	Ki [3]	logP [4]	Structure (SMILES)
1.7 nM	31	51.9 nM	4.06	CCCC(CCC)C(=O)OCC1(CO)C/C(=C\c2ccc3ccccc3n2)C(=O)O1 (centres undefined)
2040 nM	8	15800 nM	3.22	CN(C)c1ccc(C(=O)OCC2(CO)C/C(=C/c3ccc4ccccc4n3)C(=O)O2)cc1 (centres undefined)
32.2 nM	5	177 nM	4.06	CCCC(CCC)C(=O)OCC1(CO)C/C(=C/c2cnc3ccccc3c2)C(=O)O1 (centres undefined)
1970 nM	20	34100 nM	2.07	CN(C)c1ccc(C(=O)OCC2(CO)C/C(=C/c3cccnc3)C(=O)O2)cc1 (centres undefined)
2360 nM	14	33200 nM	2.07	CN(C)c1ccc(C(=O)OCC2(CO)C/C(=C/c3ccncc3)C(=O)O2)cc1 (centres undefined)
81 nM	10	810 nM	2.01	COc1ccc(C(=O)OCC2(CO)C/C(=C\c3cccnc3)C(=O)O2)cc1 (centres undefined)
0.52 nM	27	13.8 nM	4.06	CCCC(CCC)C(=O)OCC1(CO)C/C(=C\c2cnc3ccccc3c2)C(=O)O1 (centres undefined)
0.72 nM	119	86.3 nM	2.9	CCCC(CCC)C(=O)OCC1(CO)C/C(=C\c2ccccn2)C(=O)O1 (centres undefined)
0.18 nM	165	29.7 nM	4.36	CCCC(CCC)C(=O)OCC1(CO)C/C(=C\c2cn(C)c3ccccc23)C(=O)O1 (centres undefined)
54.2 nM	27	1450 nM	2.01	COc1ccc(C(=O)OCC2(CO)C/C(=C\c3ccncc3)C(=O)O2)cc1 (centres undefined)
4.6 nM	17	78.8 nM	4.06	CCCC(CCC)C(=O)OCC1(CO)C/C(=C/c2ccc3ccccc3n2)C(=O)O1 (centres undefined)
1.6 nM	47	76 nM	2.9	CCCC(CCC)C(=O)OCC1(CO)C/C(=C\c2cccnc2)C(=O)O1 (centres undefined)
1410 nM	3	4880 nM	3.22	CN(C)c1ccc(C(=O)OCC2(CO)C/C(=C/c3cnc4ccccc4c3)C(=O)O2)cc1 (centres undefined)
0.2 nM	–	4.6 nM	3.78	CC(C)CC(CC(=O)OCC1(CO)C/C(=C\c2ccccn2)C(=O)O1)CC(C)C (centres undefined)
5500 nM	4	21200 nM	2.01	COc1ccc(C(=O)OCC2(CO)C/C(=C/c3cccnc3)C(=O)O2)cc1 (centres undefined)
17.4 nM	8	144 nM	3.16	COc1ccc(C(=O)OCC2(CO)C/C(=C\c3cnc4ccccc4c3)C(=O)O2)cc1 (centres undefined)
3.3 nM	64	212 nM	3.46	COc1ccc(C(=O)OCC2(CO)C/C(=C\c3cn(C)c4ccccc34)C(=O)O2)cc1 (centres undefined)
11 nM	14	150 nM	3.22	CN(C)c1ccc(C(=O)OCC2(CO)C/C(=C\c3ccc4ccccc4n3)C(=O)O2)cc1 (centres undefined)

Ki [1]	Ratio Ki [2]	Ki [3]	logP [4]	Structure (SMILES)
35.8 nM	32	1130 nM	2.01	COc1ccc(C(=O)OCC2(CO)C/C(=C\c3ccccn3)C(=O)O2)cc1 (centres undefined)
3660 nM	7	25400 nM	2.01	COc1ccc(C(=O)OCC2(CO)C/C(=C/c3ccncc3)C(=O)O2)cc1 (centres undefined)
6.7 nM	20	136 nM	–	COc1ccc(C(=O)OCC2(CO)C/C(=C\c3ccc([N+](=O)[O-])cc3)C(=O)O2)cc1 (centres undefined)
137 nM	6	755 nM	3.22	CN(C)c1ccc(C(=O)OCC2(CO)C/C(=C\c3cnc4ccccc4c3)C(=O)O2)cc1 (centres undefined)
54 nM	19	1110 nM	2.07	CN(C)c1ccc(C(=O)OCC2(CO)C/C(=C\c3ccncc3)C(=O)O2)cc1 (centres undefined)
2470 nM	11	27100 nM	2.01	COc1ccc(C(=O)OCC2(CO)C/C(=C/c3ccccn3)C(=O)O2)cc1 (centres undefined)
907 nM	6	5100 nM	3.16	COc1ccc(C(=O)OCC2(CO)C/C(=C/c3cnc4ccccc4c3)C(=O)O2)cc1 (centres undefined)
–	90	343 nM	–	CN(C)c1ccc(C(=O)OCC2(CO)C/C(=C\c3ccc([N+](=O)[O-])cc3)C(=O)O2)cc1 (centres undefined)
44 nM	20	870 nM	2.9	CCCC(CCC)C(=O)OCC1(CO)C/C(=C/c2ccncc2)C(=O)O1 (centres undefined)
13.8 nM	45	627 nM	2.9	CCCC(CCC)C(=O)OCC1(CO)C/C(=C\c2ccncc2)C(=O)O1 (centres undefined)
1390 nM	2	2940 nM	3.16	COc1ccc(C(=O)OCC2(CO)C/C(=C/c3ccc4ccccc4n3)C(=O)O2)cc1 (centres undefined)
83 nM	16	1370 nM	2.9	CCCC(CCC)C(=O)OCC1(CO)C/C(=C/c2ccccn2)C(=O)O1 (centres undefined)
8.2 nM	16	132 nM	3.16	COc1ccc(C(=O)OCC2(CO)C/C(=C\c3ccc4ccccc4n3)C(=O)O2)cc1 (centres undefined)
0.7 nM	–	14.8 nM	5.24	CC(C)CC(CC(=O)OCC1(CO)C/C(=C\c2cn(C)c3ccccc23)C(=O)O1)CC(C)C (centres undefined)
59 nM	13	790 nM	2.07	CN(C)c1ccc(C(=O)OCC2(CO)C/C(=C\c3cccnc3)C(=O)O2)cc1 (centres undefined)
670 nM	5	3270 nM	2.9	CCCC(CCC)C(=O)OCC1(CO)C/C(=C/c2cccnc2)C(=O)O1 (centres undefined)
23.8 nM	43	1020 nM	2.07	CN(C)c1ccc(C(=O)OCC2(CO)C/C(=C\c3ccccn3)C(=O)O2)cc1 (centres undefined)
3.7 nM	47	174 nM	3.22	CN(C)c1ccc(C(=O)OCC2(CO)C/C(=C\c3cn(C)c4ccccc34)C(=O)O2)cc1 (centres undefined)
